# Only a selection was taken, and hits are over-represented in it overall.
# CHOP inhibitor – blocks CHOP induction under ER stress. CHO-K1 CHOP-promoter luciferase, tunicamycin-induced, 15-18 h. hit rate 3.8% among 220,000. inhibition, % at 10 µM;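 active means compounds that reduced the stress-induced luciferase reporter signal by more than about 70% of percent inhibition, limit read from the data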;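 further: 0% = tunicamycin plus vehicle and 100% = wells without tunicamycin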
# T cruzi repl – blocks replication of Trypanosoma cruzi; T. cruzi beta-gal in NIH3T3, luminescence, 90 h; inhibition, % (no concentration beside the values); hit rate 1.4% among 300,000;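 active means mean inhibition across valid replicates above about 55%, limit read from the data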;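 further: signal also drops with host cell toxicity which is not excluded here; 0% = plate median of DMSO wells and 100% = zero luminescence signal; higher percent means less beta-gal luminescence so fewer parasites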
#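 System: Mouse NIH/3T3 fibroblasts infected with β-gal-expressing T. cruzi Tulahuen C4 | Quantity: NIH/3T3 cells, 5,000 per well | Reagent: 5000 reporter trypomastigotes per well | Dosing: Compound pinned at 50 nL/well, DMSO | Schedule: 3 h host attachment, then at least 90 h co-culture | Detection: GalScreen luminescence, 60 min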
# XBP1 UPR activ – adaptive UPR (XBP1) activation | CHO-XBP1 luciferase reporter, IRE1-XBP1 UPR activation, luminescence; percent of tunicamycin response, DMSO as zero | activation, % at 20 µM | hit rate 0.33% among 330,000 | AID 463104;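 active means versus positive control, 20 µM dose yields 30% or more activation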;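 further: 100% = tunicamycin at 10 µg/mL and 0% = DMSO only wells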
#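 Assay system: CHO-XBP1 luciferase reporter cells; Schedule: 6 h treatment, 37 °C; Detection: glow luminescence from Steady-Glo reagent; Benchmarks: high control tunicamycin 10 µg/mL final, low control DMSO vehicle only.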
# CHOP UPR activ – activators of apoptotic arm of unfolded protein response (CHOP). CHO-CHOP luciferase reporter, UPR activation, luminescence; percent of tunicamycin response over DMSO baseline. AID 449763. activation, % at 10 µM. hit rate 0.34% among 330,000;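 active means at 10 µM dose, activation of 40% or more, normalized to positive control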;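 further: 100% = tunicamycin at 10 µg/mL and 0% = DMSO alone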
#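 Test system: CHO-CHOP cells, stable luciferase reporter of PERK-eIF2a-CHOP signalling | Quantity: 500 CHO-CHOP cells per well | Buffer or medium: F12 plus 10% serum | Compound dosing: 10 µM single point, 0.5% DMSO | Schedule: 6 h compound treatment, 37 °C | Signal: Luciferase luminescence | Control set: Tunicamycin high control, DMSO low control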
# Dynein cargo inh – blocks dynein driven cargo transport along microtubules; z-score, hits read low; 3617.4 mouse cells, GR-EGFP nuclear translocation imaging; test concentration mostly 20 µM; stimulated with dexamethasone, 1 µM; stronger effect = lower value; hit rate 0.47% among 220,000; AID 1381;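 active means plate z-score of nuclear minus cytoplasmic receptor signal below a set negative limit, without overly bright fluorescence or cell loss, cut at about -3.5 in these data, passing the limit was not always enough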;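 further: z-score of nuclear minus cytoplasmic ring GR-EGFP intensity difference per well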
#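 Schedule: 48 h induction, then 1 h compound, then 30 min agonist, 37 °C. Buffer or medium: tetracycline-free induction medium containing charcoal-stripped FBS. Reagent: 1.0 µM final dexamethasone stimulus. Evaluation: nuclear versus cytoplasmic GR-EGFP signal, averaged per well. Signal: high-content fluorescence imaging after fixation.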
# L major viab – reduces viability of Leishmania major promastigotes; resazurin fluorescence viability; AID 1063; hit rate 9% among 200,000; inhibition, % at 10 µM; in the data active means inhibition above about 50%;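 further: promastigotes grown with compound for 44 hours at 28 °C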
# Starred values were filed as active, the others as inactive; ? = inconclusive; . = no result shown; ! = repeats disagree.
SMILES,CHOP inhibitor,T cruzi repl,XBP1 UPR activ,CHOP UPR activ,Dynein cargo inh,L major viab
CCN1CCN(c2nc3c(c(=O)n(C)c(=O)n3C)n2Cc2cccc3ccccc23)CC1,11,-9,0,-1,-0.19,13
Cc1ccc(C)[n+](CC(=O)c2ccc(-c3ccccc3)cc2)c1,12,24,-2,1,-0.38,70*
Cc1cn(-c2cc(NC(=O)c3ccc(C)c(NC(=O)c4cccc(-c5cn[nH]c(=O)c5)c4)c3)cc(C(F)(F)F)c2)cn1,.,0,-1,0,.,.
CS(=O)(=O)c1ccc(N2CCN(c3ccccn3)CC2)c([N+](=O)[O-])c1,.,-1,-7,-2,.,.
Nc1cccc(NC(=O)c2cccs2)c1,-3,-12,0,0,-0.59,2
O=C(Nc1ccnn1C1CCN(C(=O)c2cccc(Cl)c2)CC1)C1CCOC1 (configuration not stated),.,-6,-4,2,.,.
COc1cc(C2C(C#N)=C(N)Oc3c2ccc2ccccc32)ccc1OCC(=O)Nc1cccc(C)c1 (configuration not stated),51,7,-2,2,-1,76*
Cc1ccc(NC(=S)NCCc2ccccc2)c(C)c1,-6,19,0,0,0.58,80*
COc1cc2c3nc4n(c(=O)c3n(CC(=O)NCC3CCCO3)c2cc1OC)CCS4 (configuration not stated),.,-24,7,1,.,.
C[C@@H]1Cc2c(O)c(O)cc(O)c2C(=O)O1,-22,-12,-5,-2,0.7,.
CCOc1ccc(Nc2ccc(N3C(=O)CCC3=O)cc2[N+](=O)[O-])cc1,46,?,2,-2,-0.45,-5
COc1ccc(C(=O)/C(=C\c2ccco2)N2C=CC=CC2=C(C#N)C#N)cc1,107*,52,-5,-10,0.1,40
C=CCN1C(=O)C(Cc2ccc(C)cc2)S/C1=N/N=C/c1ccco1 (configuration not stated),76*,9,8,0,-0.63,-4
O=C(O)CSc1nc(-c2ccc(Cl)cc2)nc2c1oc1ccccc12,74*,11,.,.,-0.96,-5
O=C(NCCCN1CCOCC1)c1ccc(Br)cc1Br,4,-6,.,.,0.26,81*
CC/C(=N\NC(=O)c1ccncc1)C12CC3CC(CC(C3)C1)C2,30,-4,-2,-2,2.7,89*
O=C(Nc1cccc(Cl)c1)N1CCN2C(=O)c3ccccc3C12c1ccccc1 (configuration not stated),14,37,-6,-1,-0.41,98*
COc1ccccc1/C=C/C=N/N1CCN(Cc2ccc(Cl)cc2)CC1,5,-12,-3,-1,-0.34,85*
COc1cccc(N2CCN(c3c(C#N)c(C(F)(F)F)nn3C)CC2)c1,29,11,5,1,0.51,80*
CCOc1ccc(NC(=S)NN2C(C)CCCC2C)cc1 (configuration not stated),-1,-18,-1,3,0.07,51*
COc1cccc(/C=N/NC(=O)c2cc3c(OC)c(OC)ccc3[nH]2)c1OC,8,-23,.,.,1,73*
O=C(Nc1ccc(N2CCN(C(=O)c3ccc(Cl)cc3)CC2)cc1)c1ccc2c(c1)OCCO2,51,-1,2,4,2.2,-4
CCOC(=O)CNc1nc(Cl)nc(Nc2ccc(C)cc2)n1,70*,-12,-1,1,1.8,.
CC(C)Cc1nnc(NC(=O)c2cc3c(s2)CCC3)s1,85*,-3,0,5,-0.27,.
Cc1ccc2c(c1)c(/C=C/c1cc[n+](C)cc1)c(C)n2C,.,66*,-2,0,.,.
SMILES,CHOP inhibitor,T cruzi repl,XBP1 UPR activ,CHOP UPR activ,Dynein cargo inh,L major viab
O=C(NCC1CCCO1)C(c1cccs1)N(Cc1ccccc1)C(=O)c1ccc(-c2ccccc2)[nH]1 (configuration not stated),41,7,-2,-1,-0.43,68*
Cc1cccc(CSC(Nc2ccc(F)cc2)=C(C#N)C#N)c1,66,0,0,3,-1,25
CCn1ncc([N+](=O)[O-])c1C(=O)Nc1c(C)nn(Cc2ccc(F)cc2)c1C,9,0,-1,1,-0.57,-3
O=C(Nc1ccccc1)Nc1ccc(S(=O)(=O)N2CCCCC2)cc1,66,-5,2,-1,-0.9,82*
c1ccc2c(OCCCCN3CCOCC3)cccc2c1,.,-8,-5,0,.,.
COc1ccc(N2C(=O)CSC23C(=O)N2CCCc4cccc3c42)cc1 (configuration not stated),-2,5,0,1,0.039,10
C=CCNc1nc(NCc2ccccc2)c(C#N)c2c1CN(C)CC2,-15,52,9,-1,-0.39,31
COc1ccc(C(=O)NCCc2c[nH]c3ccccc23)cc1OC,.,-9,-4,0,.,.
CCOC(=O)C1CCN(CCC(=O)Nc2ccc(F)cc2)CC1,-10,-10,-1,3,0.13,70*
Fc1cccc(C[n+]2csc3ccccc32)c1,32,55*,2,4,1,6
OC(c1ccc(Cl)cc1)c1nccc2ccccc12 (configuration not stated),.,-2,0,2,.,.
CC(C)[C@H](NC(=O)C1CC(=O)N(c2ccc(F)cc2)C1)C(=O)N1CCCCC1 (some centres not stated),.,-13,-3,-2,.,.
COc1ccc(CC(=O)Nc2nc(-c3ccc(F)c(F)c3)cs2)cc1,.,14,3,1,.,.
CC[C@@]12C(=O)N(c3ccc(C)cc3)C(=O)N1[C@H](c1ccc(Br)cc1)[C@@H]1C(=O)N(C(C)(C)C)C(=O)[C@@H]12,.,11,-2,0,.,.
CCOC(=O)CSc1nc2sc3c(c2c(=O)n1C1CCCCC1)CCN(C)C3,6,57*,0,0,-1.8,40
Cc1ccc(OCC(=O)NNC(=O)c2ccco2)c(C)c1,.,2,-2,0,.,.
CCCCCn1c(=O)[nH]c2cc(C(=O)NCc3ccc4c(c3)OCO4)ccc2c1=O,57,-3,0,1,-0.031,1
COc1cc(OC)cc(C(=O)N2CCN=C2SCc2cccnc2)c1,42,-5,-5,2,-0.88,-5
O=C(CNCCC1=CCCCC1)Nc1ccc(N2CCCCCC2)cc1,5,37,-1,-5,0.5,85*
COc1ccc(OC)c(NC(=O)/C=C/c2ccc(S(=O)(=O)N3CCOCC3)cc2)c1,.,.,-4,0,.,.
CCOc1ccc2nc(N/C(N)=N/C(=S)Nc3cccc(C)c3)nc(C)c2c1,37,48,3,1,-1.4,60*
CC(c1ccco1)N(C(=O)C12CC3CC(CC(C)(C3)C1)C2)c1ccccn1 (configuration not stated),87*,15,-7,-1,-0.14,6

# Assay outcomes from PubChem BioAssay.
